In ChEMBL document CHEMBL1275434, “In vitro evaluation of CBR-2092, a novel rifamycin-quinolone hybrid antibiotic: studies of the mode of action in Staphylococcus aureus” (Antimicrob Agents Chemother, 2008):
In brackets after ≈: the same amount, converted by molar mass. Activity calls are given as the source filed them. No cut-off for these calls is given here.

Assays:
Staphylococcus aureus [1] = assay: Antimicrobial activity against Staphylococcus aureus CB1884 by broth microdilution method; assay type: functional
Summary of the method: (§1)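 CLSI broth microdilution MIC in MHII broth with 0.002% (vol/vol) polysorbate 80. Isolates came from daily stepwise broth passage at sub-MIC drug (MHII without polysorbate 80, 10^6 CFU/ml inoculum, 20–24 h shaking at 37°C), were purified drug-free, and were sequenced at target loci.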

Staphylococcus aureus [2] = assay: Inhibition of RNA synthesis in rifamycin-resistant Staphylococcus aureus CB370 harboring rpoB H481Y mutant gene assessed as decrease in [5,6-3H]uridine incorporation at 0.5 ug/ml; assay type: functional, organism-based
Summary of the method: (§2)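 Macromolecular synthesis time course in S. aureus, measuring incorporation of [methyl-3H]thymidine (DNA), [5,6-3H]uridine (RNA) or [2,3-3H]D-alanine (cell wall). At each time point, incorporation is expressed as percent of the DMSO-treated control culture. Incorporation at time zero is set to 100%.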

Staphylococcus aureus [3] = assay: Antimicrobial activity against Staphylococcus aureus CB814 harboring […] and parC S80F mutant genes by agar dilution method; assay type: functional
Summary of the method: (§3)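 CLSI agar dilution MIC with cation-adjusted Mueller-Hinton (MHII) agar as the base medium.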

Staphylococcus aureus [4] = assay: Antimicrobial activity against Staphylococcus aureus CB1327 harboring rpoB H481Y and gyrA S84L mutant genes selected after 0.2 ug/ml drug exposure by broth microdilution method; assay type: functional
Summary of the method: (§4)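 CLSI broth microdilution MIC in cation-adjusted Mueller-Hinton (MHII) broth with 0.002% (vol/vol) polysorbate 80. Single-step mutants were selected on agar […], purified by drug-free passage, their phenotype re-verified, and resistance loci sequenced.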

Staphylococcus aureus [5] = assay: Antimicrobial activity against rifampin-sensitive Staphylococcus aureus CB190 harboring rpoB H481N mutant gene by broth microdilution method; assay type: functional
Summary of the method: (§5)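 CLSI broth microdilution MIC in cation-adjusted Mueller-Hinton (MHII) broth supplemented with 0.002% (vol/vol) polysorbate 80, included to limit compound loss to plastic surfaces.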

Staphylococcus aureus [6] = assay: Antimicrobial activity against Staphylococcus aureus CB1884 harboring rpoB R484H mutant gene, L520 deficient gyrA gene, gyrA S84L mutant gene, R236 duplicated par C gene and parCH103Y mutant gene by broth microdilution; assay type: functional; summary of the method: as §1
Staphylococcus aureus [7] = assay: Antimicrobial activity against Staphylococcus aureus CB1952 harboring rpoB S486L, gyrA […], gyrA E88Q, gyrA G532S, parC S80F, parC E84L mutant genes selected after CBR-2092 exposure for 21 days by agar dilution method; assay type: functional; settings: CB1952, 504 h
Summary of the method: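 CLSI agar dilution MIC on MHII base medium against strains from multistep passage (up to 20–21 days) of parents with preexisting rifamycin and/or quinolone resistance.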

Staphylococcus aureus [8] = assay: Antimicrobial activity against Staphylococcus aureus CB1524 harboring rpoB H481Y and gyrA G773V mutant genes selected after 0.25 ug/ml drug exposure by broth microdilution method; assay type: functional
Summary of the method: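 CLSI broth microdilution in cation-adjusted Mueller-Hinton (MHII) broth supplemented with 0.002% (vol/vol) polysorbate 80 to limit compound loss to plastic. Strains are spontaneous single-step mutants isolated on agar from an rpoB H481Y parent (RN4220 background), purified through drug-free passage with the resistance phenotype re-verified as stable before testing; target loci genotyped by PCR amplification and sequencing.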

Staphylococcus aureus [9] = assay: Antimicrobial activity against rifampin-sensitive Staphylococcus aureus CB190 harboring rpoB N474K mutant gene by broth microdilution method; assay type: functional; summary of the method: as §5
Staphylococcus aureus [10] = assay: Activity at Staphylococcus aureus wild-type DNA topoisomerase 4 subunit ParC
Summary of the method: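 Recombinant S. aureus topoisomerase IV (wild-type ParC with ParE; specific activity 25 to 30 U per μg). Stopped with SDS/proteinase K. Linear DNA quantified on gel; CC50 is the mean of two or more assays.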

Staphylococcus aureus [11] = assay: Antimicrobial activity against Staphylococcus aureus CB1875 harboring gyrA […], parC R298K mutant genes and LNVIKEE461 inserted parC gene by broth microdilution method; assay type: functional; summary of the method: as §1
Staphylococcus aureus [12] = assay: Antimicrobial activity against rifampin-sensitive Staphylococcus aureus CB190 harboring rpoB H472 mutant gene by broth microdilution method; assay type: functional; summary of the method: as §5
Staphylococcus aureus [13] = assay: Antimicrobial activity against Staphylococcus aureus CB1880 harboring rpoB R484H mutant gene by agar dilution method; assay type: functional
Summary of the method: (§6)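 CLSI agar dilution MIC on MHII base medium against stepwise-passage isolates; passage was in MHII broth without polysorbate 80, daily at 37°C.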

Staphylococcus aureus [14] = assay: Antimicrobial activity against Staphylococcus aureus CB1954 harboring rpoB H481Y, gyrA S84L, K809 deficient gyrA, parC S80F, parC A523D mutant genes selected after CBR-2092 exposure for 7 days by broth microdilution method; assay type: functional; settings: CB1954, 168 h; summary of the method: as §5
Staphylococcus aureus [15] = assay: Inhibition of DNA synthesis in quinolone-resistant Staphylococcus aureus CB814 harboring gyrA S84L and parC S80F mutant genes assessed as decrease in [methyl-3H]thymidine incorporation at 0.5 ug/ml; assay type: functional, organism-based; summary of the method: as §2
Staphylococcus aureus [16] = assay: Antimicrobial activity against Staphylococcus aureus CB1416 harboring rpo BH481Y and gyrA L795S mutant genes selected after 0.1 ug/ml drug exposure by broth microdilution method
Staphylococcus aureus [17] = assay: Antimicrobial activity against Staphylococcus aureus CB1420 harboring rpoB H481Y and gyrA G584V mutant genes selected after 0.1 ug/ml drug exposure by broth microdilution method
Staphylococcus aureus [18] = assay: Inhibition of RNA synthesis in Staphylococcus aureus CB190 assessed as decrease in [5,6-3H]uridine incorporation at 0.5 ug/ml; assay type: functional, organism-based
Staphylococcus aureus [19] = assay: Antimicrobial activity against wild-type Staphylococcus aureus CB190 by agar dilution method; assay type: functional; summary of the method: as §3
Staphylococcus aureus [20] = assay: Antimicrobial activity against Staphylococcus aureus CB1881 harboring rpoB R484H mutant gene and L520 deficient gyrA gene; assay type: functional
Staphylococcus aureus [21] = assay: Antimicrobial activity against Staphylococcus aureus CB190 by broth microdilution method; assay type: functional
Staphylococcus aureus [22] = assay: Antimicrobial activity against Staphylococcus aureus CB1884 by agar dilution method; assay type: functional; summary of the method: as §6
Staphylococcus aureus [23] = assay: Activity at Staphylococcus aureus DNA topoisomerase 4 subunit ParC S80F mutant
Staphylococcus aureus [24] = assay: Antimicrobial activity against Staphylococcus aureus CB1326 harboring rpoB H481Y and gyrA S784F mutant genes selected after 0.2 ug/ml drug exposure by broth microdilution method; assay type: functional; summary of the method: as §4
Staphylococcus aureus [25] = assay: Antimicrobial activity against Staphylococcus aureus CB1887 harboring rpoB R484H, L520 deficient gyrA, […], R236 duplicated parC and parC H103Y mutant genes selected after ABT-719 exposure for 20 days by broth microdilution method; assay type: functional; settings: CB1887, 480 h
Summary of the method: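 CLSI broth microdilution MIC in MHII with 0.002% polysorbate 80 against strains from 20–21 days of stepwise passage of rifamycin- and/or quinolone-resistant parents; CBR-2092 passages used MHII with 0.002% polysorbate 80.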

Staphylococcus aureus [26] = assay: Inhibition of protein synthesis in Staphylococcus aureus CB190 assessed as decrease in L-[3,4,5-3H]leucine incorporation at 0.5 ug/ml; assay type: functional, organism-based
Staphylococcus aureus [27] = assay: Antimicrobial activity against Staphylococcus aureus CB814 harboring fluoroquinolone-resistant gyrA S84L and parC S80F mutant genes by broth microdilution method; assay type: functional; summary of the method: as §5
Staphylococcus aureus [28] = assay: Antimicrobial activity against Staphylococcus aureus CB811 harboring quinolone-resistant gyrA S84L mutant gene by broth microdilution method; assay type: functional; summary of the method: as §5

CO[C@H]1/C=C/O[C@@]2(C)Oc3c(C)c(O)c4c(O)c(c(/C=N/N5CCC(N(C)C6([C@@H]7CCN(c8c(F)cn9c(=O)c(C(=O)O)cc(C%10CC%10)c9c8C)C7)CC6)CC5)c(O)c4c3C2=O)NC(=O)/C(C)=C\C=C\[C@H](C)[C@H](O)[C@@H](C)[C@@H](O)[C@@H](C)[C@H](OC(C)=O)[C@@H]1C
MIC (Staphylococcus aureus [1]): 64 µg/mL (≈ 53.1 µM)
Activity (Staphylococcus aureus [2]): Active
MIC (Staphylococcus aureus [3]): 0.06 µg/mL (≈ 0.0498 µM)
MIC (Staphylococcus aureus [4]): 0.5 µg/mL (≈ 0.415 µM)
MIC (Staphylococcus aureus [5]): 0.25 µg/mL (≈ 0.207 µM)
MIC (Staphylococcus aureus [6]): 64 µg/mL (≈ 53.1 µM)
MIC (Staphylococcus aureus [7]): 4 µg/mL (≈ 3.32 µM)
MIC (Staphylococcus aureus [8]): 2 µg/mL (≈ 1.66 µM)
MIC (Staphylococcus aureus [9]): 0.25 µg/mL (≈ 0.207 µM)
CC50 (Staphylococcus aureus [10]): 1.7 µM
MIC (Staphylococcus aureus [11]): 0.008 µg/mL (≈ 0.00664 µM)
MIC (Staphylococcus aureus [12]): 0.12 µg/mL (≈ 0.0996 µM)
MIC (Staphylococcus aureus [13]): 0.032 µg/mL (≈ 0.0265 µM)
MIC (Staphylococcus aureus [14]): 16 µg/mL (≈ 13.3 µM)
Activity (Staphylococcus aureus [15]): Active
MIC (Staphylococcus aureus [16]): 0.5 µg/mL (≈ 0.415 µM)
MIC (Staphylococcus aureus [17]): 0.5 µg/mL (≈ 0.415 µM)
Activity (Staphylococcus aureus [18]): Active
MIC (Staphylococcus aureus [19]): 0.008 µg/mL (≈ 0.00664 µM)
Time (Staphylococcus aureus [20]): 41 min
MIC (Staphylococcus aureus [21]): 0.015 µg/mL (≈ 0.0124 µM)
MIC (Staphylococcus aureus [22]): 4 µg/mL (≈ 3.32 µM)
CC50 (Staphylococcus aureus [23]): 2.7 µM
MIC (Staphylococcus aureus [24]): 0.5 µg/mL (≈ 0.415 µM)
MIC (Staphylococcus aureus [25]): > 250 µg/mL
Activity (Staphylococcus aureus [26]): Active
MIC (Staphylococcus aureus [27]): 0.015 µg/mL (≈ 0.0124 µM)
MIC (Staphylococcus aureus [28]): 0.015 µg/mL (≈ 0.0124 µM)
